Laboratory results as given in ChEMBL document CHEMBL2034820, “Discovery, synthesis, and biological evaluation of novel pyrrole derivatives as highly selective potassium-competitive acid blockers” (Bioorg Med Chem, 2012).
Activity calls are given as the source filed them. The rule behind the calls is not given here.

Experiments:
[1] = Inhibition of H+/K+ATPase in pig gastric microsomes assessed as liberation of inorganic phosphate from ATP hydrolysis after 30 mins; parameters: species or system Sus scrofa, Stomach, Microsome
Method in brief: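 Porcine gastric mucosal microsomes (Ficoll-interface fraction, stored at -80 C) in 50 mmol/L HEPES-Tris pH 6.5 with 5 mmol/L MgCl2, valinomycin, ±10 mmol/L KCl. Preincubated with compound at 37 C for 30 min, then started by adding 2 mmol/L ATP solution. Stopped with malachite green; Pi read at 620 nm. K+-dependent activity from ± K+ difference; IC50 by sigmoidal dose-response fit.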

Rattus norvegicus [2] = test: Inhibition of histamine-induced gastric acid secretion in Jcl:Sprague-Dawley rat at 1 mg/kg, iv administered 3 mins before histamine challenge measured after 3 hrs relative to control; type: functional; conditions: Stomach
Method in brief: (§1)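 Seven-week-old male SD rats, fasted 24 h with free water, anesthetized with urethane 1.2 g/kg ip and pylorus-ligated. Drug or vehicle given iv just after ligation; histamine 2HCl 30 mg/kg sc 3 min later. After 3 h, gastric contents were centrifuged and titrated to pH 7.0 with 0.1 mol/L NaOH. Total 3 h acid output compared with vehicle.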

Sus scrofa [3] = species: Sus scrofa; test: Reversible inhibition of H+/K+ATPase in pig gastric microsomes assessed as liberation of inorganic phosphate from ATP hydrolysis at 0.1 uM incubated for 20 mins measured after compound washout; conditions: Stomach, Microsome
Method in brief: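 Gastric microsomes incubated with compound (1% DMSO final) at 37 C for 30 min in 50 mmol/L HEPES-Tris pH 6.5, 5 mmol/L MgCl2, 10 mmol/L KCl. Activity measured on an aliquot and on the remainder after washout (30 kDa ultrafiltration, resuspended compound-free). Reaction started with 2 mmol/L ATP, run at 37 C for 20 min; malachite green phosphate read-out; % of 1% DMSO vehicle, n = 2.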

Sus scrofa [4] = species: Sus scrofa; test: Competitive inhibition of H+/K+ATPase in pig gastric microsomes by Lineweaver-Burk plot analysis; conditions: Stomach, Microsome
[5] = Inhibition of Na+/K+ ATPase in pig cerebral cortex; type: tissue-based, Sus scrofa
Method in brief: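 Otherwise run as the gastric H+,K+-ATPase assay: compound preincubation at 37 C for 30 min, ATP-started reaction, malachite green phosphate read-out at 620 nm.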

Rattus norvegicus [6] = test: Inhibition of histamine-induced gastric acid secretion in Jcl:Sprague-Dawley rat at 10 mg/kg, iv administered 3 mins before histamine challenge measured after 3 hrs relative to control; type: functional; conditions: Stomach; method in brief: as §1
Canis familiaris [7] = test: Inhibition of histamine-stimulated gastric acid secretion in heidenhain pouch dog at 1 mg/kg, po prestimulated with histamine 1 day before compound treatment and 1, 3, 6 and 24 hrs post compound treatment measured every 30 mins for 3 times; type: functional, organism-based; parameters: dose 1 mg/kg; conditions: Canis lupus familiaris, Stomach
Method in brief: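 Dogs dosed orally in a blinded design (0.2 mL/kg), with vehicle controls. Histamine 2HCl injected sc. Pouch gastric juice collected as three consecutive 30 min periods after each histamine dose. Volume measured, and acid titrated to pH 7.0 with 0.1 mol/L NaOH. Total 90 min acid output at each time expressed as % of pre-dosing value.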

Canis familiaris [8] = test: Inhibition of histamine-stimulated gastric acid secretion in heidenhain pouch dog at 1 mg/kg, po prestimulated with histamine 1 day before compound treatment and 1, 3, 6 and 24 hrs post compound treatment measured after 24 hrs; type: functional, organism-based; parameters: dose 1 mg/kg; conditions: Canis lupus familiaris, Stomach
Method in brief: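 Heidenhain pouch dogs dosed orally (0.2 mL/kg), blinded. Histamine 2HCl given sc 1 day before and at 1, 3, 6 and 24 h post-dose. Pouch juice collected over three consecutive 30 min periods and titrated to pH 7.0 with 0.1 mol/L NaOH. 90 min acid output expressed as % of the pre-dosing value.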

SMILES	IC50 [1]	inhibition in vivo at 1 mg/kg (Rattus norvegicus [2])	other results
CNCc1cc(-c2ccccc2)n(S(=O)(=O)c2ccc(C)cc2)c1	55 nM	66%	inhibition (Sus scrofa [3]): Active; inhibition (Sus scrofa [4]): Active; IC50 [5]: > 10000 nM
CCNCc1cc(-c2ccccc2)n(S(=O)(=O)c2ccc(C)cc2)c1	650 nM		inhibition in vivo at 10 mg/kg (Rattus norvegicus [6]): 53%
Cc1ccc(S(=O)(=O)n2cc(C(N)=O)cc2-c2ccccc2)cc1	> 10000 nM		
CCCCc1cc(CNC)cn1S(=O)(=O)c1ccccc1	250 nM	-8%	
Cc1ccc(S(=O)(=O)n2cc(CN)cc2-c2ccccc2)cc1	860 nM		
CNC(C)c1cc(-c2ccccc2)n(S(=O)(=O)c2ccc(C(F)(F)F)cc2)c1 (stereo unspecified)	2300 nM	-4%	
CNCc1cc(C2CC2)n(S(=O)(=O)c2ccccc2)c1	1500 nM		
CNCc1cc(-c2ccccc2)n(S(=O)(=O)c2ccccc2)c1Cl	40 nM	49%	IC50 [5]: > 10000 nM
CCNCc1cc(-c2ccc3c(c2)OCO3)n(S(=O)(=O)c2ccc(C)cc2)c1	540 nM		inhibition in vivo at 10 mg/kg (Rattus norvegicus [6]): 39%
CNCc1cn(S(=O)(=O)c2ccccc2)c(-c2ccccc2)c1C	29 nM	95%	IC50 [5]: > 10000 nM
Cc1c(OCC(F)(F)F)ccnc1C[S+]([O-])c1nc2ccccc2[nH]1 (stereo unspecified)			inhibition (Canis familiaris [7]): Active
CCCCS(=O)(=O)n1cc(CNC)cc1-c1ccccc1	830 nM		
CNCc1cc(-c2ccccc2)n(S(=O)(=O)c2ccc(OC)cc2)c1	30 nM	95%	IC50 [5]: > 10000 nM; inhibition (Canis familiaris [7]): Active; inhibition (Canis familiaris [8]): Active
CNCc1cc(-c2ccccc2)n(S(=O)(=O)c2ccccc2)c1	9.4 nM	96%	IC50 [5]: > 10000 nM
CNCc1cc(-c2ccccc2)n(Cc2ccccc2)c1	510 nM		inhibition in vivo at 10 mg/kg (Rattus norvegicus [6]): 84%
CNCc1cc(-c2ccccc2)n(S(=O)(=O)c2ccccc2)c1C	25 nM	77%	IC50 [5]: > 10000 nM
CN(C)Cc1cc(-c2ccccc2)n(S(=O)(=O)c2ccc(C(F)(F)F)cc2)c1	710 nM		inhibition in vivo at 10 mg/kg (Rattus norvegicus [6]): 59%
CNCc1cc(-c2ccccc2)n(S(C)(=O)=O)c1	> 10000 nM		inhibition in vivo at 10 mg/kg (Rattus norvegicus [6]): 27%
CNCc1cc(-c2ccccc2)n(C(=O)c2ccccc2)c1	> 10000 nM		
CNCc1cc(-c2ccccc2)n(S(=O)(=O)c2ccc(C(F)(F)F)cc2)c1	110 nM	73%	
COCc1cc(-c2ccccc2)n(S(=O)(=O)c2ccc(C)cc2)c1	> 10000 nM		inhibition in vivo at 10 mg/kg (Rattus norvegicus [6]): -3%
